Key:
[1] = Effect on transmembrane action potential in dog purkinje cells assessed as average rising velocity at 10 mg/l after 20 mins in presence of 2.7 mM/l K+ relative to control; type: functional, Canis lupus familiaris
Method in brief: (§1)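 Canine Purkinje false-tendon preparations from pentobarbital-anesthetized dogs, in oxygenated Tyrode at 37 °C with KCl 2.7 or 5.4 mM. Compound given by bolus to the final bath concentration. TMAP recorded by intracellular glass microelectrode before dosing and 2–20 min after. ARV of phase 0 (V/s) and activation time (ms) expressed as % change from control at 20 min. Two preparations per compound.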

[2] = Effect on transmembrane action potential in dog purkinje cells assessed as change in amplitude at 20 mg/l after 20 mins in presence of 5.4 mM/l K+ relative to control; type: functional, Canis lupus familiaris
Method in brief: (§2)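 Purkinje false tendons with attached myocardium came from adult dogs (10–15 kg) anesthetized with pentobarbital 30 mg/kg iv. Tissue was bathed in Tyrode (KCl 2.7 or 5.4 mM) gassed with 95% O2-5% CO2 at 37 °C and impaled with glass microelectrodes. Compound was given as a bolus to the final bath concentration, with records at 2–20 min. Two preparations per compound; % change from control at 20 min.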

[3] = test system: Mus musculus; experiment: Toxicity in ip dosed Swiss-Webster albino mouse; type: organism-based; conditions: in vivo
[4] = test system: Mus musculus; experiment: Antiarrhythmic activity in ip dosed Swiss-Webster albino mouse assessed as prevention of chloroform-induced ventricular fibrillation; type: functional, Heart
[5] = Effect on transmembrane action potential in dog purkinje cells assessed as change in activation time at 10 mg/l after 20 mins in presence of 5.4 mM/l K+ relative to control; type: functional, Canis lupus familiaris; method in brief: as §1
[6] = Effect on transmembrane action potential in dog purkinje cells assessed as change in activation time at 20 mg/l after 20 mins in presence of 5.4 mM/l K+ relative to control; type: functional, Canis lupus familiaris; method in brief: as §1
[7] = Effect on transmembrane action potential in dog purkinje cells assessed as change in activation time at 10 mg/l after 20 mins in presence of 2.7 mM/l K+ relative to control; type: functional, Canis lupus familiaris; method in brief: as §1
[8] = species on record: Homo sapiens; experiment: Drug absorption in buccal cavity in human at pH 9.3 after 5 mins by UV spectrometry; type: ADME, organism-based; conditions: in vivo, other, pH 9.3, 5 min
Method in brief: (§3)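 3 mg compound in 25 ml buffer (0.1 M phosphate pH 5.50 or 7.50; tetraborate pH 9.30) swished in the mouth for 5 min, expelled, and combined with a 10 ml water rinse. Made up to 50 ml; aliquot basified to pH 10 and ether-extracted, then back-extracted into 0.1 N HCl. UV absorbance read at λmax against Beer's law plots; the unrecovered fraction is taken as % absorbed. One to three subjects.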

[9] = Effect on transmembrane action potential in dog purkinje cells assessed as change in activation time at 40 mg/l after 20 mins in presence of 5.4 mM/l K+ relative to control; type: functional, Canis lupus familiaris; method in brief: as §2
[10] = Effect on transmembrane action potential in dog purkinje cells assessed as change in activation time at 50 mg/l after 20 mins in presence of 2.7 mM/l K+ relative to control; type: functional, Canis lupus familiaris; method in brief: as §2
[11] = Effect on transmembrane action potential in dog purkinje cells assessed as change in amplitude at 10 mg/l after 20 mins in presence of 5.4 mM/l K+ relative to control; type: functional, Canis lupus familiaris; method in brief: as §2
[12] = Effect on transmembrane action potential in dog purkinje cells assessed as change in amplitude at 10 mg/l after 20 mins in presence of 2.7 mM/l K+ relative to control; type: functional, Canis lupus familiaris; method in brief: as §2
[13] = species on record: Homo sapiens; experiment: Drug absorption in buccal cavity in human at pH 7.50 after 5 mins by UV spectrometry; type: ADME, organism-based; conditions: in vivo, other, pH 7.5, 5 min; method in brief: as §3
[14] = Effect on transmembrane action potential in dog purkinje cells assessed as average rising velocity at 20 mg/l after 20 mins in presence of 5.4 mM/l K+ relative to control; type: functional, Canis lupus familiaris; method in brief: as §1
[15] = Effect on transmembrane action potential in dog purkinje cells assessed as change in activation time at 25 mg/l after 20 mins in presence of 2.7 mM/l K+ relative to control; type: functional, Canis lupus familiaris; method in brief: as §1
[16] = test system: Heart; experiment: Antiarrhythmic activity in Hartley guinea pig atria assessed as change in maximum driving rate at 55.2 uM/l after 5 mins; type: functional, Cavia porcellus
Method in brief: (§4)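 Spontaneously beating isolated atria held under initial tension; bath fluid changed every 10 min; stabilised about 1 h. Maximum driving rate found with 1-ms square pulses at 50% above threshold voltage, 10 s every 30 s; the frequency just before failure of following is the MDR. Control is the mean of two determinations. Spontaneous rate recorded by tachograph. Values are % change from control at peak response, generally 5–30 min.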

[17] = Effect on transmembrane action potential in dog purkinje cells assessed as average rising velocity at 40 mg/l after 20 mins in presence of 5.4 mM/l K+ relative to control; type: functional, Canis lupus familiaris; method in brief: as §1
[18] = Therapeutic index, ratio of LD50 for toxicity to ED50 for antiarrhythmic activity in ip dosed Swiss-Webster albino mouse; type: organism-based, Heart; conditions: in vivo, read-out: Ratio LD50/ED50
[19] = Effect on transmembrane action potential in dog purkinje cells assessed as average rising velocity at 25 mg/l after 20 mins in presence of 2.7 mM/l K+ relative to control; type: functional, Canis lupus familiaris; method in brief: as §1
[20] = Effect on transmembrane action potential in dog purkinje cells assessed as change in amplitude at 25 mg/l after 20 mins in presence of 2.7 mM/l K+ relative to control; type: functional, Canis lupus familiaris; method in brief: as §2
[21] = Effect on transmembrane action potential in dog purkinje cells assessed as change in amplitude at 40 mg/l after 20 mins in presence of 5.4 mM/l K+ relative to control; type: functional, Canis lupus familiaris; method in brief: as §2
[22] = Effect on transmembrane action potential in dog purkinje cells assessed as average rising velocity at 10 mg/l after 20 mins in presence of 5.4 mM/l K+ relative to control; type: functional, Canis lupus familiaris; method in brief: as §1
[23] = Dissociation constant, pKa of the compound in 0.01 M potassium hydrogen phthalate; type: physicochemical
Method in brief: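 pKa by potentiometric titration with 0.01 M potassium hydrogen phthalate in a thermostated vessel, stirred, under nitrogen bubbling, using glass and calomel electrodes. pKa is the mean pH at half-neutralization from four titrations. Endpoints were taken from parallel tangents on either side of the inflection.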

[24] = species on record: Homo sapiens; experiment: Drug absorption in buccal cavity in human at pH 5.50 after 5 mins by UV spectrometry; type: ADME, organism-based; conditions: in vivo, other, pH 5.5, 5 min; method in brief: as §3
[25] = Effect on transmembrane action potential in dog purkinje cells assessed as average rising velocity at 50 mg/l after 20 mins in presence of 2.7 mM/l K+ relative to control; type: functional, Canis lupus familiaris; method in brief: as §1
[26] = Effect on transmembrane action potential in dog purkinje cells assessed as change in amplitude at 50 mg/l after 20 mins in presence of 2.7 mM/l K+ relative to control; type: functional, Canis lupus familiaris; method in brief: as §2
[27] = test system: Heart; experiment: Antiarrhythmic activity in Hartley guinea pig atria assessed as change in spontaneous rate at 55.2 uM/l after 5 mins; type: functional, Cavia porcellus; method in brief: as §4
[28] = Effect on transmembrane action potential in dog purkinje cells assessed as average rising velocity at 30 mg/l after 20 mins in presence of 2.7 mM/l K+ relative to control; type: functional, Canis lupus familiaris; method in brief: as §1
[29] = test system: Heart; experiment: Antiarrhythmic activity in Hartley guinea pig atria assessed as change in maximum driving rate at 58.6 uM/l after 5 mins; type: functional, Cavia porcellus; method in brief: as §4
[30] = Effect on transmembrane action potential in dog purkinje cells assessed as change in activation time at 30 mg/l after 20 mins in presence of 2.7 mM/l K+ relative to control; type: functional, Canis lupus familiaris; method in brief: as §1
[31] = test system: Heart; experiment: Antiarrhythmic activity in Hartley guinea pig atria assessed as change in spontaneous rate at 58.6 uM/l after 5 mins; type: functional, Cavia porcellus; method in brief: as §4
[32] = Effect on transmembrane action potential in dog purkinje cells assessed as change in amplitude at 30 mg/l after 20 mins in presence of 2.7 mM/l K+ relative to control; type: functional, Canis lupus familiaris; method in brief: as §2
[33] = test system: Heart; experiment: Antiarrhythmic activity in Hartley guinea pig atria assessed as change in spontaneous rate at 55.0 uM/l after 5 mins; type: functional, Cavia porcellus; method in brief: as §4
[34] = test system: Homo sapiens; experiment: Toxicity in human assessed as numbness at 5 x 10' -5 M administered topically to buccal cavity measured up to 15 to 20 mins; type: organism-based; conditions: in vivo, topical_or_ocular, 50 µM
[35] = Effect on transmembrane action potential in dog purkinje cells assessed as change in amplitude at 20 mg/l after 20 mins in presence of 2.7 mM/l K+ relative to control; type: functional, Canis lupus familiaris; method in brief: as §2
[36] = Effect on transmembrane action potential in dog purkinje cells assessed as change in activation time at 20 mg/l after 20 mins in presence of 2.7 mM/l K+ relative to control; type: functional, Canis lupus familiaris; method in brief: as §1
[37] = Effect on transmembrane action potential in dog purkinje cells assessed as average rising velocity at 20 mg/l after 20 mins in presence of 2.7 mM/l K+ relative to control; type: functional, Canis lupus familiaris; method in brief: as §1
[38] = test system: Heart; experiment: Antiarrhythmic activity in Hartley guinea pig atria assessed as change in maximum driving rate at 55.0 uM/l after 5 mins; type: functional, Cavia porcellus; method in brief: as §4
[39] = test system: Heart; experiment: Antiarrhythmic activity in Hartley guinea pig atria assessed as reversible decrease in maximum driving rate compound treated for 5 mins measured up to 2 hrs post washout; type: functional, tissue-based; conditions: Cavia porcellus
Method in brief: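 After compound exposure the bath was washed out. Two MDR determinations were made every 15 min for up to 2 h to follow reversibility and recovery toward control. Bath fluid was changed every 10 min.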

[40] = test system: Heart; experiment: Antiarrhythmic activity in Hartley guinea pig atria assessed as change in maximum driving rate at 73.2 uM/l after 5 mins; type: functional, Cavia porcellus; method in brief: as §4
[41] = test system: Heart; experiment: Antiarrhythmic activity in Hartley guinea pig atria assessed as change in spontaneous rate at 36.6 uM/l after 5 mins; type: functional, Cavia porcellus; method in brief: as §4
[42] = test system: Heart; experiment: Antiarrhythmic activity in Hartley guinea pig atria assessed as change in maximum driving rate at 36.6 uM/l after 5 mins; type: functional, Cavia porcellus; method in brief: as §4
[43] = test system: Heart; experiment: Antiarrhythmic activity in Hartley guinea pig atria assessed as change in spontaneous rate at 73.2 uM/l after 5 mins; type: functional, Cavia porcellus; method in brief: as §4

Compound | Activity [1] [%] | Activity [2] [%] | LD50 [3] | ED50 [4] [µmol/kg] | Activity [5] [%] | Activity [6] [%] | Activity [7] [%] | Drug absorption [8] [%] | Activity [11] [%] | Activity [12] [%] | Drug absorption [13] [%] | Activity [14] [%] | selectivity ratio [18] | Activity [22] [%] | pKa [23] | Drug absorption [24] [%] | Activity [34] | further results
COc1cc(C(=O)N[C@@H]2CCC[C@@H]3CCN(C)C[C@H]32)cc(OC)c1OC (mixture of isomers) | -9 | 0 | 835 | 124 | -4 | -1 | 2 | 31.1 | 0 | 0 | 18.1 | -29 | 6.7 | -24 | 8.75 | 5.5 |  | Activity [9]: -1%; Activity [10]: 105%; Activity [15]: 23%; Activity [16]: -13.3%; Activity [17]: -50%; Activity [19]: -19%; Activity [20]: -2%; Activity [21]: -6%; Activity [25]: -44%; Activity [26]: -8%; Activity [27]: -14.4%
CN1CC[C@H]2CCC[C@@H](NC(=O)c3ccc(Cl)c(Cl)c3)[C@@H]2C1 (mixture of isomers) |  | -5 | 1304 | 104 | 18 | 42 |  | 59.3 | -11 |  | 25.7 | -58 | 12.7 | -30 |  | 20.5 |  | Activity [28]: -72%; Activity [29]: -45%; Activity [30]: 81%; Activity [31]: -41.2%; Activity [32]: -23%
COc1cc(C(=O)O[C@@H]2CCC[C@@H]3CCN(C)C[C@H]32)cc(OC)c1OC (mixture of isomers) | -6 | -17 | 338 | 74 | 530 | 300 | 131 | 69.5 | -7 | -12 | 19.7 | -71 | 4.5 | -50 | 8.82 | 17.1 | Toxic | Activity [33]: -42.4%; Activity [35]: -15%; Activity [36]: 389%; Activity [37]: -58%; Activity [38]: -54.5%
CN1CC[C@H]2CCC[C@@H](OC(=O)c3ccccc3)[C@H]2C1 (relative stereo) |  |  | 900 | 245 |  |  |  | 81.8 |  |  | 46 |  | 3.7 |  | 9.05 | 29.7 | Toxic | Activity [39]: Dose-dependent effect; Activity [40]: -55.5%; Activity [41]: -23%; Activity [42]: -24.5%; Activity [43]: -57.8%

— ChEMBL document CHEMBL3272033, “Physicochemical and pharmacological studies of some 8-substituted decahydroisoquinolines” (J Med Chem, 1976)
